Screening results: PubChem BioAssay, several laboratories
BB579 growth dn – yeast BB579 growth reduction in restrictive medium; S. cerevisiae BB579 growth, OD615, 48 h; inhibition, % at 10 µM; hit rate 0.51% among 140,000; AID 804;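 active = inhibition above a set limit, 3 SD over the mean compound inhibition, cut at about 44% in these data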
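System: Saccharomyces cerevisiae DeaD strain BB579, replicative lifespan model yeast | Buffer or medium: Restrictive glucose-based CSMM-D medium | Times: 4 h preincubation and 48 h exposure at 30 °C | Detection: OD615 turbidity measurement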
RAM network inh – yeast RAM network inhibition. inhibition, % at 50 µM. hit rate 1.8% among 190,000. AID 868. S. cerevisiae dse1pr::URA3 reporter, 5-FOA growth OD615, 2 d; analog-sensitive cbk1-as2 kinase mutant strain;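 active = inhibition above a set limit, 3 SD over mean compound inhibition, cut at about 8.4% in these data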;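 note: inhibition rescues growth on 5-FOA so higher OD means more RAM inhibition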
HMGR II inh – E. faecalis class II HMG-CoA reductase inhibition; purified E. faecalis HMGR, NADPH absorbance 340 nm kinetic; inhibition, % at 10 µM; hit rate 0.41% among 190,000; AID 1066;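 active = inhibition above a set limit, the median over all tested compounds plus 3 SD, cut at about 9.5% in these data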;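 note: enzyme runs in reverse so mevalonate oxidation gives rising NADPH absorbance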
Yeast lifespan up – extends the lifespan of yeast; S. cerevisiae growth with nicotinamide, OD615; deaD strain in restrictive glucose medium; inhibition of the nicotinamide effect, % at 10 µM; hit rate 0.68% among 130,000; AID 775;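 active = inhibition above a set limit, placed 3 SD over the median of all compounds, cut at about 26% in these data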
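Test system – modified budding yeast, DeaD strain · Compound – single dose 10 µM compound, 0.25% DMSO · Times – culture preincubation 4 h, compound exposure 48 h, both 30 °C · Detection – optical density (absorbance) at 615 nm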
INS promoter inh – TRM-6 insulin promoter activity inhibition. hit rate 0.9% among 130,000. TRM-6 cells, insulin promoter-eGFP reporter, imaging; reporter expression induced with tamoxifen. inhibition, % at 2 µM;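 active = inhibition above the mean plus 3 SD, with well images judged a real hit on visual review, cut at about 60% in these data, passing the limit was not always enough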
RAM 5-FOA – RAM network inhibitors in efflux-deficient yeast; AID 1305; 1,200 tested, under 10 active; shares compounds with RAM network inh; S. cerevisiae efflux-deficient reporter strain, 5-FOA growth OD615, 2 days; max inhibition, %; call rule not given here
Each line names hits and unclear results; the compound was inactive in the other large screens (follow-up assays come after a bar, where shown). A selection: hits, their analogues and other compounds. The true share with any hit is near 3.7%.

CCOC(=O)CNC(=O)CN1C(=O)CC(c2ccccc2)S(=O)(=O)c2ccccc21 (stereo not given)	HMGR II inh 11 (no result: BB579 growth dn, Yeast lifespan up, INS promoter inh)
COc1ccc([N+](=O)[O-])cc1NC(=O)c1ccc(N(Cc2ccccc2Cl)S(C)(=O)=O)cc1	none
C[n+]1cccc(C(=O)NNC(=O)C23CC4CC(CC(C4)C2)C3)c1	none (no result: BB579 growth dn, Yeast lifespan up, INS promoter inh)
O=C(CCNC(=O)c1ccccc1Cl)Nc1cc(C(F)(F)F)ccc1Cl	none
Cc1ccc(/C=N/NC(=O)c2ccc(C(=O)N/N=C/c3ccc(C)s3)o2)s1	RAM network inh 10
Cc1ccc(O)c(C(=O)c2cc(C#N)c(=O)n(CC3CCCO3)c2)c1 (stereo not given)	none
O=C(N=Nc1c(O)n(C2OC(=O)c3ccccc32)c2ccccc12)c1ccc(O)cc1 (stereo not given)	RAM network inh 12 | RAM 5-FOA inactive
O=C(NCc1ccccn1)c1c(O)c2cccc3c2n(c1=O)CC3	none
CCCC1=C/C(=C/c2ccc(-c3ccccc3OC)o2)C(=O)O1	none
Cc1ccc(C(c2nnnn2C2CCCC2)N2CCc3ccccc32)cc1 (stereo not given)	RAM network inh 12 (no result: INS promoter inh) | RAM 5-FOA inactive
CCCCN(C(=O)c1cccc2c(=O)c(C)c(-c3ccccc3)oc12)c1ccccc1	RAM network inh 16, Yeast lifespan up 29 | RAM 5-FOA inactive
O=C(NCc1ccccc1)N[C@@H](Cc1c[nH]c2ccccc12)C(=O)O	INS promoter inh 75
CO/N=C\CC(=O)Nc1ccc(Cl)cc1Cl	none (no result: BB579 growth dn, Yeast lifespan up)
Cc1nc2scc(-c3ccc(C(C)(C)C)cc3)c2c(=O)n1N	none (no result: BB579 growth dn, Yeast lifespan up)
C=C(C)COc1ccc(-c2[nH]ncc2Oc2ccccc2OCC)c(O)c1	RAM network inh 16 | RAM 5-FOA inactive
Cn1cc(-c2nnnn2-c2cccc(C(F)(F)F)c2)c(C(F)(F)F)n1	none
C=C(C)COc1ccc(-c2[nH]ncc2-c2ccc(OC)c(OC)c2)c(O)c1	RAM network inh 14 (no result: INS promoter inh) | RAM 5-FOA inactive
CCn1c(=O)c2c(O)cc(=O)oc2c2ccccc21	Yeast lifespan up 42
CCSc1nnc(NC(=O)[C@@H](NC(=O)c2cc(OC)cc(OC)c2)C(C)C)s1	none (no result: BB579 growth dn, Yeast lifespan up, INS promoter inh)
CCOC(=O)c1cc(-c2ccccc2)n(CCC(=O)N2CCN(c3ccccn3)CC2)c1C	none
Clc1cccc(CSc2nnc(-c3c[nH]c4ccccc34)o2)c1	RAM network inh 10.1 (no result: INS promoter inh)
N#CCC(=O)N1CCN(C=O)CC1	none (no result: BB579 growth dn, Yeast lifespan up)
O=c1ccc(/C=C/c2ccccc2)nn1Cc1ccc(Cl)cc1Cl	RAM network inh 13 (no result: INS promoter inh) | RAM 5-FOA inactive
COc1ccccc1-c1ccc(/C=C2/C=C(CC(C)C)OC2=O)o1	RAM network inh 14 | RAM 5-FOA inactive
CCn1cc(C(=O)OCC(=O)c2ccccc2)c(=O)c2ccc(C)nc21	RAM network inh 18 (no result: BB579 growth dn, Yeast lifespan up) | RAM 5-FOA inactive
Cc1ccc(C2=NN(Cc3nnc(-c4ccccc4)o3)C(=O)SC2)cc1	RAM network inh 12 | RAM 5-FOA inactive
CCOC(=O)N1CCC(NC(=O)c2cc3sccc3n2CC)CC1	none (no result: INS promoter inh)
Cc1cc(S(=O)(=O)N(Cc2cccs2)Cc2ccccc2F)ccc1-n1cnnn1	RAM network inh 13 | RAM 5-FOA inactive
COc1cccc(NC(=O)CSc2nnc(COc3ccc4c(c3)CCCC4)o2)c1	RAM network inh 12 (no result: Yeast lifespan up) | RAM 5-FOA inactive
CC(Sc1nc(-c2ccccc2)nc2c1COC(C)(C)C2)C(=O)N1CCOCC1 (stereo not given)	none
CN(C)c1nc(OCCOC(=O)COc2ccc(Cl)cc2Cl)nc(N(C)C)n1	none
CCn1c2ccc(Cl)cc2c2nc3ccccc3nc21	none
CCCCNC(=S)N(C)/N=C/c1ccc(OCc2ccc(C(=O)OC)cc2)c(OC)c1	RAM network inh 14 | RAM 5-FOA inactive
Cc1nc(NC(=O)c2ccc(Cl)cc2)sc1-c1csc(Nc2cccc(F)c2)n1	none
COc1ccc(-c2nn(-c3ccccc3)cc2C(=O)OCC(=O)c2ccc(C)c([N+](=O)[O-])c2)cc1	none
COc1ccc(-n2c(=O)c3ccccc3n(Cc3cccc(C)c3)c2=O)cc1OC	none (no result: BB579 growth dn, Yeast lifespan up, INS promoter inh)
Cc1ccc(NC(=O)CCC(=O)OCC(=O)c2ccc(-c3ccccc3)cc2)cc1	none
CN(CCOc1ccccc1)S(=O)(=O)c1ccc2oc3ccccc3c2c1	RAM network inh 15 | RAM 5-FOA inactive
O=S(=O)(c1ccccc1)n1nc(-c2ccccc2)nc1NCc1ccco1	RAM network inh 16 | RAM 5-FOA inactive
O=C(COC(=O)C1(c2ccccc2F)CCCC1)Nc1ncc(C(F)(F)F)cc1Cl	RAM network inh 12 | RAM 5-FOA inactive
CCOc1cc(/C=N/Nc2nc(Nc3ccccc3)nc(N3CCCCC3)n2)ccc1OCC(=O)O	RAM network inh 19 (no result: BB579 growth dn, Yeast lifespan up) | RAM 5-FOA inactive
C=CCSc1nnc(CCCCCN2C(=O)c3cccc4cccc(c34)C2=O)o1	RAM network inh 16 | RAM 5-FOA inactive
CCCC(=O)n1nc(-c2ccc(C)cc2)nc1NCc1ccco1	none (no result: BB579 growth dn, Yeast lifespan up, INS promoter inh)
Cc1ccc(S(=O)(=O)c2ccc(Cl)cc2)cc1S(=O)(=O)N(C)CC(=O)O	none (no result: INS promoter inh)
COc1ccc(NC(=O)CC23CC4CC(C2)CC(n2nnc(C)n2)(C4)C3)cc1	none (no result: BB579 growth dn, Yeast lifespan up)
CSc1nc2ccccc2cc1/C=C(\C#N)c1cccc(C)c1	RAM network inh 13 | RAM 5-FOA inactive
O=C(CSc1nnc(-c2ccccc2Cl)o1)Nc1ccc2c(c1)OCCO2	none (no result: Yeast lifespan up)
O=C(CSCc1nc2ccccc2[nH]1)Nc1ccccc1	none
COc1cccc2cc(C(=O)c3ccc([N+](=O)[O-])cc3)oc12	none (no result: BB579 growth dn, Yeast lifespan up)
Cc1ccc(C(=O)n2nc(-c3ccccc3)nc2NCc2ccco2)cc1	RAM network inh 13 | RAM 5-FOA inactive
Fc1ccc2c(c1)C(c1ccncc1)=NNC(c1ccccc1)=N2	none (no result: INS promoter inh)
C=CCn1c(COc2ccc3c(c2)CCCC3)nnc1SCC(=O)Nc1cccc(SC)c1	RAM network inh 15 (no result: INS promoter inh) | RAM 5-FOA inactive
O=c1c2c(-c3ccccc3)csc2nc2c3ccccc3c(NCCN3CCOCC3)nn12	none (no result: BB579 growth dn, Yeast lifespan up)
CCN(CC)c1ccc(/C=C(\C#N)C(N)=O)cc1	none (no result: BB579 growth dn, Yeast lifespan up)
COC(=O)c1sccc1-c1ccc(/C=N/OCc2c(Cl)cccc2Cl)o1	RAM network inh 18 | RAM 5-FOA inactive
CCCCn1c(SCc2nc3ccccc3s2)nc2ccccc2c1=O	RAM network inh 13 (no result: INS promoter inh) | RAM 5-FOA inactive
CCOC(=O)CCCSc1nnc(CCCCCN2C(=O)c3cccc4cccc(c34)C2=O)o1	RAM network inh 14 (no result: INS promoter inh) | RAM 5-FOA inactive
COc1cc(NS(=O)(=O)c2ccc(Nc3nc(-c4ccccc4)cs3)cc2)nc(OC)n1	RAM network inh 11 | RAM 5-FOA inactive
NC(=O)COC(=O)CCCSc1nc2ccccc2s1	none (no result: BB579 growth dn, Yeast lifespan up, INS promoter inh)
O=C(O)CSc1nc(-c2ccc(Cl)cc2)nc2c1oc1ccccc12	BB579 growth dn 71, RAM network inh 15 | RAM 5-FOA inactive
